# Data from ChEMBL document CHEMBL4477183, “Antimicrobial Peptide from the Wild Bee Hylaeus signatus Venom and Its Analogues: Structure-Activity Study and Synergistic Effect with Antibiotics” (J Nat Prod, 2016).
# The source made the active and inactive calls. No cut-off for these calls is given here. Non-standard residues stand in square brackets, D forms with d. Residues, ends and D or L forms follow the SMILES beside them. ξ: configuration not given here. ξNle = CCCCC(N)C(=O)O
# Columns and labels:
# [1] = tested on: Pseudomonas aeruginosa; assay: Induction of cell permeabilization in Pseudomonas aeruginosa assessed as propidium iodide uptake at 4 uM after 10 mins; format: functional, organism-based
# [2] = tested on: Staphylococcus aureus; assay: Antimicrobial activity against Staphylococcus aureus clinical isolates from Liberec regional hospital assessed as reduction in bacterial growth after 20 hrs by […]; format: functional
# In short: (§1)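 Broth microdilution in LB (YPG for C. albicans) with 2-fold serial dilutions, final 0.1–100 μM. Mid-log cells grown 3–5 h at 37 °C were added at about 5 × 10^5 cfu/mL, then incubated 20 h at 37 °C with shaking. A540 was read every 15 min to build growth curves. Medium with cells served as growth control; at least three runs in duplicate.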
# [3] = tested on: Staphylococcus aureus; assay: Antimicrobial activity against Staphylococcus aureus clinical isolates from university hospital in Motol assessed as reduction in bacterial growth after 20 hrs by drop diffusion test; format: functional
# [4] = tested on: Escherichia coli; assay: Antimicrobial activity against Escherichia coli assessed as reduction in bacterial growth after 20 hrs by […]; format: functional; in short: as §1
# [5] = tested on: Pseudomonas aeruginosa; assay: Antimicrobial activity against Pseudomonas aeruginosa 5482 assessed as reduction in bacterial growth after 20 hrs […]; format: functional; details: Pseudomonas aeruginosa, 5482, 20 h; in short: as §1
# [6] = tested on: Pseudomonas aeruginosa; assay: Antimicrobial activity against Pseudomonas aeruginosa clinical isolates assessed as reduction in bacterial growth after 20 hrs by […]; format: functional; in short: as §1
# [7] = Hemolytic activity in human type RBC after 1 hr; format: ADME, cell-based, Erythrocyte; details: red blood cells (erythrocytes), read-out: LC50
# In short: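 Peptides at 2.5–400 μM were incubated with a 4% suspension of human erythrocytes in physiological solution for 1 h at 37 °C, then centrifuged at 250g for 5 min; supernatant A540 was read. Saline-treated cells gave 0% lysis and 0.2% Triton X-100 gave 100%. LC50 is the concentration lysing 50% of cells; duplicates in at least two independent experiments.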
# [8] = tested on: Candida albicans; assay: Antifungal activity against Candida albicans assessed as reduction in fungal growth after 20 hrs by […]; format: functional; in short: as §1
# [9] = tested on: Micrococcus luteus; assay: Antimicrobial activity against Micrococcus luteus assessed as reduction in bacterial growth after 20 hrs by […]; format: functional; in short: as §1
# [10] = tested on: Bacillus subtilis; assay: Antimicrobial activity against Bacillus subtilis assessed as reduction in bacterial growth after 20 hrs by […]; format: functional; in short: as §1
# [11] = tested on: Staphylococcus aureus; assay: Antimicrobial activity against Staphylococcus aureus clinical isolates assessed as FIC index in presence of amoxicillin after 20 hrs by drop diffusion test; format: functional
# [12] = tested on: Pseudomonas aeruginosa; assay: Antimicrobial activity against Pseudomonas aeruginosa clinical isolates assessed as FIC index in presence of tetracycline after 20 hrs by drop diffusion test; format: functional
# [13] = tested on: Pseudomonas aeruginosa; assay: Antimicrobial activity against Pseudomonas aeruginosa clinical isolates assessed as FIC index in presence of rifampicin after 20 hrs by drop diffusion test; format: functional
# [14] = tested on: Staphylococcus aureus; assay: Antimicrobial activity against Staphylococcus aureus 6271 assessed as reduction in bacterial growth after 20 hrs by broth microdilution assay; details: Staphylococcus aureus, 6271, 20 h
# [15] = tested on: Staphylococcus epidermidis; assay: Antimicrobial activity against Staphylococcus epidermidis assessed as reduction in bacterial growth after 20 hrs by broth microdilution assay
# [16] = tested on: Pseudomonas aeruginosa; assay: Bactericidal activity against Pseudomonas aeruginosa assessed as induction of bacteria killing at 20 uM after 4 hrs by time kill assay; format: functional, organism-based
# In short: (§2)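 P. aeruginosa grown at 37 °C with shaking to mid-log phase, then diluted in fresh LB to about 5 × 10^5 cfu/mL. This inoculum was mixed 1:1 with LB containing the agent and shaken at 37 °C for 4 h. Samples were taken at 0–240 min, serially diluted in 0.9% NaCl and plated on LB agar overnight at 37 °C; viable counts are given as cfu/mL. LB-only growth control; means of four independent runs, SEM.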
# [17] = tested on: Pseudomonas aeruginosa; assay: Bactericidal activity against Pseudomonas aeruginosa assessed as reduction in bacterial count at 20 uM after 4 hrs by time kill assay; format: functional
# In short: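 P. aeruginosa inoculum about 5 × 10^5 cfu/mL in LB mixed 1:1 with LB alone or LB containing test agent at final 8, 24, 80 or 20 μM. Incubation was at 37 °C with shaking for 4 h. Aliquots taken at 0–240 min were serially diluted in 0.9% NaCl and plated on LB agar overnight at 37 °C. Viable cfu/mL were counted; means of four independent measurements.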
# [18] = tested on: Staphylococcus aureus; assay: Antimicrobial activity against Staphylococcus aureus clinical isolates from Liberec regional hospital assessed as reduction in bacterial growth after 20 hrs by broth microdilution assay
# [19] = tested on: Pseudomonas aeruginosa; assay: Bacteriostatic activity against Pseudomonas aeruginosa assessed as induction of bacteria killing at 80 uM after 60 mins by time kill assay; format: functional, organism-based; in short: as §2
# [20] = tested on: Pseudomonas aeruginosa; assay: Bacteriostatic activity against Pseudomonas aeruginosa assessed as induction of bacteria killing at 80 uM after 3 hrs by time kill assay; format: functional, organism-based; in short: as §2
Molecule,Activity [1],MIC [2] [µM],MIC [3] [µM],MIC [4] [µM],MIC [5] [µM],MIC [6] [µM],HC50 at 1 h [7] [µM],MIC [8] [µM],MIC [9] [µM],MIC [10] [µM],fractional inhibitory concentration index (FICI) [11],fractional inhibitory concentration index (FICI) [12],fractional inhibitory concentration index (FICI) [13],MIC [14] [µM],MIC [15] [µM],Activity [16],fold change (FC) [17],MIC [18] [µM],Activity [19],Activity [20]
CCCCCCCCN=c1ccn(CCCCCCCCCCn2ccc(=NCCCCCCCC)cc2)cc1,Active,–,–,–,–,–,–,–,–,–,–,–,–,–,–,–,–,–,–,–
CCCCC(NC(=O)[C@H](CC(C)C)NC(=O)[C@H](CO)NC(=O)[C@H](CO)NC(=O)C(CCCC)NC(=O)[C@@H](NC(=O)CN)[C@@H](C)CC)C(=O)N[C@@H](CCCCN)C(=O)N[C@@H](CCCCN)C(=O)N[C@@H](CC(C)C)C(=O)N[C@@H](CCCCN)C(=O)N[C@@H](CCCCN)C(=O)N[C@H](C(=O)N[C@H](C(=O)N[C@@H](C)C(N)=O)[C@@H](C)CC)[C@@H](C)CC (stereo partly specified) (H-GI[ξNle]SSL[ξNle]KKLKKIIA-NH2),–,4,6.7,10,4,7.9,373,10,≤ 3,≤ 7,0.55,0.58,0.93,13,2.5,–,–,–,–,–
CO[C@H]1/C=C/O[C@@]2(C)Oc3c(C)c(O)c4c(O)c(c(/C=N/N5CCN(C)CC5)c(O)c4c3C2=O)NC(=O)/C(C)=C\C=C\[C@H](C)[C@H](O)[C@@H](C)[C@@H](O)[C@@H](C)[C@H](OC(C)=O)[C@@H]1C [RIFAMPIN],–,–,< 0.1,10,27,19,–,–,–,–,–,–,–,< 0.1,< 0.1,Active,3,< 0.1,–,–
CN(C)[C@@H]1C(O)=C(C(N)=O)C(=O)[C@@]2(O)C(O)=C3C(=O)c4c(O)cccc4[C@@](C)(O)[C@H]3C[C@@H]12 [TETRACYCLINE],–,–,2,2.7,29,70,> 200,–,–,–,–,–,–,0.9,> 100,–,–,1.1,inactive,Active
H-GILKSLLKKLKKIIAK-NH2,–,4.3,10,10,5,8.9,> 400,24,≤ 3,≤ 7,0.54,0.52,0.33,17,2.2,–,–,–,–,–
H-GILSKLLKKLKKIIAK-NH2,–,5.9,10,18,4.5,8.5,> 400,45,≤ 3,≤ 7,0.33,0.65,0.34,23,1.8,–,–,–,–,–
H-GILSSLWKKLKKIIAK-NH2,–,2,5,3.4,5.3,8.8,197,11,≤ 3,≤ 7,0.56,0.65,0.44,5.3,2,–,–,–,–,–
